Laboratory results reported in ChEMBL document CHEMBL1135280, “Synthesis and pharmacological evaluation of 6-piperidino- and 6-piperazinoalkyl-2(3H)-benzothiazolones as mixed sigma/5-HT(1A) ligands” (Bioorg Med Chem Lett, 2002).

Columns and labels:
[1] = molecular target: D(2) dopamine receptor (Rattus norvegicus, UniProt P61169); test: Displacement of [3H]- raclopride from rat striatum Dopamine receptor D2
[2] = molecular target: Histamine H1 receptor (Rattus norvegicus, UniProt P31390); test: Displacement of [3H]- pyrilamine from rat brain membrane Histamine H1 receptor
[3] = molecular target: T1, Muscarinic acetylcholine receptor M1 (Rattus norvegicus, UniProt P08482); test: In vitro binding affinity towards Muscarinic acetylcholine receptor M1 by displacing [3H]- telenzepine from rat brain membrane
T1 sequence (P08482 whole entry): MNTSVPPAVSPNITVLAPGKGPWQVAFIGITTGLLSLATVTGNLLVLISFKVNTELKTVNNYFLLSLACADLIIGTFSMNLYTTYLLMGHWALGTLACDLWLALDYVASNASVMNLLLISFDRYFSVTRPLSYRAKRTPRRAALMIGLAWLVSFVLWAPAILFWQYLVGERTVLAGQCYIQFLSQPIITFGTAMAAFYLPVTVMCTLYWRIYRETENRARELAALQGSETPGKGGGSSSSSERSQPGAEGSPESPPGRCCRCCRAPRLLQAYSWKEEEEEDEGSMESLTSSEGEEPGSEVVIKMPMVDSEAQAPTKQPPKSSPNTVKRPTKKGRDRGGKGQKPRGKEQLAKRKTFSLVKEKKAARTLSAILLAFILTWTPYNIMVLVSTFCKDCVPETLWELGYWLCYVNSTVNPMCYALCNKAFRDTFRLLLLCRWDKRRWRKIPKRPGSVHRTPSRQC

[4] = molecular target: T2, 5-hydroxytryptamine receptor 1A (Rattus norvegicus, UniProt P19327); test: Displacement of […] membrane 5-hydroxytryptamine 1A receptor
T2 sequence (P19327 whole entry): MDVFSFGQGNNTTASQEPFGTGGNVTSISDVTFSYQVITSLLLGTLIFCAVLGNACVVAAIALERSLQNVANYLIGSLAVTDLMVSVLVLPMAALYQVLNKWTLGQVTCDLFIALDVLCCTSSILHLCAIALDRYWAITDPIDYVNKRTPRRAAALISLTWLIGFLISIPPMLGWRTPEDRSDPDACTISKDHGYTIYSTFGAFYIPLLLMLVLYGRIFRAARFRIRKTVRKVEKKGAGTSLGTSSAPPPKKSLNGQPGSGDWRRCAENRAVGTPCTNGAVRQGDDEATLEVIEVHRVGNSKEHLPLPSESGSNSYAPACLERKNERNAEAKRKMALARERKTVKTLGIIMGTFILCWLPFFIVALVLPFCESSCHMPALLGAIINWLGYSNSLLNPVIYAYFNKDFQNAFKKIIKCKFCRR
Outline: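 Radioligand displacement on rat brain membranes, run by an external laboratory. [3H]prazosin and [3H]ketanserin were used with cortex, and [3H]-8-OH-DPAT with hippocampus.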

[5] = Binding affinity ratio towards sigma receptor compared to the 5-hydroxytryptamine 1A receptor
[6] = molecular target: T3, Sigma non-opioid intracellular receptor 1 (Homo sapiens, UniProt Q99720); test: In vitro binding affinity for Sigma opioid receptor by displacement of [3H]DTG
[7] = molecular target: T1, Muscarinic acetylcholine receptor M1; test: In vitro binding affinity towards Muscarinic acetylcholine receptor M1 by displacing [3H]- telenzepine from rat brain membrane
[8] = molecular target: T3, Sigma non-opioid intracellular receptor 1; test: In vitro binding affinity towards Sigma opioid receptor type 1 by using [3H]- (+)-pentazocine as radioligand
[9] = molecular target: Sigma 2 receptor; test: In vitro binding affinity towards Sigma opioid receptor type 2 by using [3H]- DTG in the presence of 1 uM (+)- pentazocine
[10] = molecular target: T3, Sigma non-opioid intracellular receptor 1; test: Binding affinity ratio between Sigma opioid receptor type 1 and Sigma opioid receptor type 2
Outline: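 Selectivity ratio of σ1 to σ2 affinity, determined only for compounds with high affinity at sigma sites. σ1 affinity was measured with (+)-pentazocine and σ2 affinity with DTG as radioligands.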

[11] = organism: Rattus norvegicus; test: In vitro binding affinity ratio between Sigma opioid receptor and 5-hydroxytryptamine 1A receptor

Sequence of D(2) dopamine receptor (P61169 whole entry): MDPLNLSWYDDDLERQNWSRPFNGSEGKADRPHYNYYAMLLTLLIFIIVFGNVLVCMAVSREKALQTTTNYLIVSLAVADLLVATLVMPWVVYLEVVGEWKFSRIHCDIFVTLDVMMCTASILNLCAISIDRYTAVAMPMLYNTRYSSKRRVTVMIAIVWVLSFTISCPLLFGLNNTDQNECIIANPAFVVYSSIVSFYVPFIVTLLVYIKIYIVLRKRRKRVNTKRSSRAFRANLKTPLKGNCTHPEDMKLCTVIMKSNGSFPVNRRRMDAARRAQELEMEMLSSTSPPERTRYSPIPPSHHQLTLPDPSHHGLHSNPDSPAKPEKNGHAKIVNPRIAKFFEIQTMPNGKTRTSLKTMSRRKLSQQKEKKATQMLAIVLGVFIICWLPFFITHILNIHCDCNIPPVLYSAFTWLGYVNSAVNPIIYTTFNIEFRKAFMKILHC
T3 sequence (Q99720 whole entry): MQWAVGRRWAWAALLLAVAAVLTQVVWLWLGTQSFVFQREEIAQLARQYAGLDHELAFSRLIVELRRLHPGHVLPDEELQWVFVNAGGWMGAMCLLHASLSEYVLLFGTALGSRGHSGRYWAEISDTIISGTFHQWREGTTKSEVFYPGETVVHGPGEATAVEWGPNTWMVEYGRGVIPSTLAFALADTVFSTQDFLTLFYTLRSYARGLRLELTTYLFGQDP
Sequence of Histamine H1 receptor (P31390 whole entry): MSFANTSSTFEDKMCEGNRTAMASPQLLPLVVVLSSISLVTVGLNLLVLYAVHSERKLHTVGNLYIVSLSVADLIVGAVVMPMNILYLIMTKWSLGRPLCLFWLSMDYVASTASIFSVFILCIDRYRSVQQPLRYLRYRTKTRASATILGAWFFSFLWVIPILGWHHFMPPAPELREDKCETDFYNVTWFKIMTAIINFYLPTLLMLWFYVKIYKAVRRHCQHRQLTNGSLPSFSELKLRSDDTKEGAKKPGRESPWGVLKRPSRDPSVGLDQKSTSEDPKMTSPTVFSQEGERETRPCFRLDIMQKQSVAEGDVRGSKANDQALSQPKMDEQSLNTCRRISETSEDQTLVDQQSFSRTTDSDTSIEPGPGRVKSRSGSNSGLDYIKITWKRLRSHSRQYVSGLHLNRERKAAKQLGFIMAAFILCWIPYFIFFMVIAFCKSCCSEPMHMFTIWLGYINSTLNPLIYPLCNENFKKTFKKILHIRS

| Ki [1] [µM] | Ki [2] [µM] | Ki [3] [µM] | Ki [4] [µM] | Ratio [5] | Ki [6] [µM] | Ki [7] [µM] | Ki [8] [µM] | Ki [9] [µM] | Ratio [10] | Ratio [11] | Structure (SMILES) |
| --- | --- | --- | --- | --- | --- | --- | --- | --- | --- | --- | --- |
| > 10 | 20 | > 10 | > 10 | < 0.2 | 2 | – | – | – | – | – | C[C@@H]1CN(CCc2ccc3c(c2)sc(=O)n3C)C[C@H](C)N1 |
| 0.1 | 0.009 | – | 0.03 | 0.17 | 0.005 | 0.2 | – | – | – | – | Cn1c(=O)sc2cc(CCCCN3CCC(Cc4ccccc4)CC3)ccc21 |
| 0.03 | 6 | – | 0.01 | 0.3 | 0.003 | – | – | – | – | – | Cn1c(=O)sc2cc(CCCCN3CCC(c4ccccc4)CC3)ccc21 |
| > 10 | 0.007 | 0.5 | 0.03 | 0.1 | 0.003 | – | – | – | – | – | Cn1c(=O)sc2cc(CCN3CCN(Cc4ccccc4)CC3)ccc21 |
| 10 | < 0.1 | 10 | 0.04 | – | 0.002 | – | 0.0372 | 0.002 | – | – | Cn1c(=O)sc2cc(CCCCN3CCN(Cc4ccccc4)CC3)ccc21 |
| 0.1 | < 0.1 | < 10 | 0.2 | 0.04 | 0.009 | – | – | – | – | – | Cn1c(=O)sc2cc(CCCCN3CCN(Cc4ccc(Cl)cc4Cl)CC3)ccc21 |
| 1 | 0.02 | 1 | 0.004 | – | 0.002 | – | 0.02 | – | 10 | 0.5 | Cn1c(=O)sc2cc(CCN3CCC(c4ccccc4)CC3)ccc21 |
| > 100 | > 100 | > 100 | > 100 | < 0.001 | 0.1 | – | – | – | – | – | C[C@@H]1CN(CCCCc2ccc3c(c2)sc(=O)n3C)C[C@H](C)N1 |
| 0.1 | 0.009 | 0.5 | 0.3 | – | 0.002 | – | 0.139 | – | 70 | 0.006 | Cn1c(=O)sc2cc(CCCCN3CCN(Cc4ccc(Cl)c(Cl)c4)CC3)ccc21 |
| 0.2 | 0.04 | 1 | 0.03 | 0.17 | 0.005 | – | – | – | – | – | Cn1c(=O)sc2cc(CCN3CCN(Cc4ccc(Cl)c(Cl)c4)CC3)ccc21 |
| 0.1 | 0.01 | – | 0.1 | 0.08 | 0.008 | – | – | – | – | – | Cn1c(=O)sc2cc(CCN3CCN(Cc4ccc(Cl)cc4Cl)CC3)ccc21 |
| > 0.1 | 0.003 | 0.1 | 0.004 | 1.25 | 0.005 | – | – | – | – | – | Cn1c(=O)sc2cc(CCN3CCC(Cc4ccccc4)CC3)ccc21 |
